Compound activity (PubChem BioAssay)
HUVEC inhibit = inhibitors of human endothelial cell proliferation. HUVEC proliferation, CellTiter-Glo luminescence, 72 h; active compounds read low. 86,000 tested, 1.1% active. viability, % at 10 µM (by protocol);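 active means viability at or below 30%; inactive means viability above 30%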;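 further: 100% = median luminescence of DMSO-only cell control wells on each plate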
Fibroblast inh = blocks proliferation of human lung fibroblasts. LL 47 human lung fibroblast viability, ATP luminescence; active compounds read low. viability, % at 10 µM. 85,000 tested, 1.1% active. AID 719;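 active means viability at or below 50% in the single dose screen; inactive means viability above 50%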;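 further: compound exposure lasted 72 h before the ATP readout; 100% = median luminescence of untreated cell-only wells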
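material = human LL 47 lung fibroblast cells | dosing = compounds added from tenfold dosing solution, 0.1% DMSO final | timing = overnight cell rest, 72 h compound treatment at 37 °C | measured by = CellTiter-Glo luminescence measuring cellular ATP | evaluation = % viability versus median cells-only luminescence | control set = cell-only wells, no compound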
H69AR inhibit = blocks growth of human H69AR lung tumor cells. H69AR lung tumor viability, ATP luminescence, 72 h; active compounds read low. 85,000 tested, 6% active. AID 598. viability, % at 10 µM;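 active means viability at or below 40%; inactive means viability above 40%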;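 further: multidrug resistant small cell line overexpressing MRP-1 efflux transporter; 100% = mean luminescence of untreated control wells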
Jurkat tox 60K = reduces viability or proliferation of Jurkat cells; 56,000 tested, 1.2% active; Jurkat E6.1 viability, ATP luminescence, 48 h; inhibition, % at 4 µM;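 active means inhibition above the mean inhibition of all tested compounds plus 3 SD, cut at about 28% in these data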
Numbers without * were called inactive; nt = no result shown. Shown are actives, neighbours in structure and some others; about 6.6% of the full set was active somewhere.

SMILES	HUVEC inhibit	Fibroblast inh	H69AR inhibit	Jurkat tox 60K
COc1ccc(OCC(O)Cn2c(Br)nc3c2c(=O)[nH]c(=O)n3C)cc1 (centres undefined)	94.0	98.2	35.4*	-0.8
CCOC(=O)c1nnn(-c2nonc2N)c1CSc1ccccc1	110.9	97.7	90.1	nt
CCn1nc(C(=O)NC2=NCCS2)c2ccccc2c1=O	2.7*	93.3	97.9	nt
Cc1cc(C)n(-c2nc3sc4c(c3c(=O)[nH]2)CCCC4)n1	52.7	51.0	27.8*	nt
COc1ccc(C2C(C#N)=C(C)NC3=C2C(=O)c2ccccc23)cc1 (centres undefined)	63.6	96.4	94.8	nt
O=C(CCCc1ccccc1)N1CCc2ccccc21	93.4	95.3	95.8	nt
COc1ccc(Cl)cc1NC(=O)CN1CCC(n2nnc3cc(F)ccc32)CC1	61.3	83.2	65.0	-1.0
Cc1ccc(CC2CC(=O)N(c3ccc(Cl)cn3)C2=O)cc1 (centres undefined)	109.6	106.9	96.6	0.4
Cc1cc2ncn(C(=O)N3CCCCCC3)c2cc1C	98.3	104.6	85.7	nt
CC(C)(C)c1ccc(O)c(/C=N\O)c1	95.3	87.3	25.1*	nt
CCCc1nc(SCC(=O)Nc2ccccc2)c2c(=O)n(C)c(=O)n(C)c2n1	42.1	78.3	42.0	nt
COc1ccc(C2NC(=O)NC3=C2CCc2ccccc23)cc1 (centres undefined)	80.3	83.5	24.1*	72.3*
CC1CCC(C(=O)c2c(O)c3ccccc3oc2=O)CC1 (centres undefined)	12.7*	85.1	57.0	nt
CCc1c(C)nc(Nc2nc(C)c3cc(OC)ccc3n2)[nH]c1=O	84.0	88.7	27.9*	-0.6
[O-][n+]1onc2c3ccnnc3ccc21	104.3	91.8	38.0*	nt
CC1(C)Cc2nc3sc4c(SCC(=O)NCc5ccccc5)ncnc4c3cc2CO1	50.4	55.4	0.7*	nt
CCCCNc1ncnc2c1cnn2-c1ccc(Cl)cc1	59.6	59.4	18.6*	86.1*
O=S(=O)(NC(=NC1CCCC1)C(F)(F)F)c1ccccc1	107.2	nt	93.5	-2.5
Cn1c(=O)[nH]c(=O)c2c1nc(N1CCCC1)n2CCCSc1nc2ccccc2o1	93.0	83.8	95.0	nt
CCOC(=O)c1c(NC(=O)CSc2nnc(-c3cccnc3)n2Cc2ccco2)sc(C)c1C	76.7	83.8	65.1	3.9
Cc1ccc(C2NC(=O)NC3=C2CCc2ccccc23)cc1 (centres undefined)	93.9	105.3	76.3	6.7
COc1ccc(-c2nnc(NC(=O)c3ccc(S(=O)(=O)N4CCc5ccccc5C4)cc3)o2)cc1	13.1*	69.3	18.4*	0.4
Cn1c(N2CCC(C(N)=O)CC2)nc2c1c(=O)n(Cc1ccc(Br)cc1)c(=O)n2C	98.1	98.1	99.4	-0.3
N=c1c2c(-c3ccccc3)c(-c3ccccc3)oc2ncn1CCN1CCOCC1	53.6	84.1	41.8	-1.6
O=C(NCc1ccco1)c1cc2n(n1)C(C(F)(F)F)CC(c1ccc(Cl)c(Cl)c1)N2 (centres undefined)	72.8	95.0	31.2*	-6.3
SMILES	HUVEC inhibit	Fibroblast inh	H69AR inhibit	Jurkat tox 60K
Cc1ccc2cc3cc(C(=O)N(C)C4CCCCC4)oc3nc2c1	115.2	101.8	64.0	4.7
C=CCn1cnc2c(c1=O)c1nc3ccccc3nc1n2/N=C/c1cc(OC)c(OC)c(OC)c1	38.9	24.4*	8.9*	2.2
CCOc1ccccc1-n1c(SCC(=O)NC2CCCC2)nnc1-c1ccoc1C	102.9	102.8	82.0	-2.3
COC(=O)C1=C(CSc2nncn2C)NC(=O)NC1c1ccc(F)cc1 (centres undefined)	102.4	106.9	96.3	nt
Cn1cc(Br)c(C(=O)N2CCN(c3cccc(Cl)c3)CC2)n1	85.8	93.0	85.1	nt
O=C(NCc1ccco1)c1cc2n(n1)C(C(F)(F)F)CC(c1ccc(Br)cc1)N2 (centres undefined)	67.5	92.6	93.8	0.2
O=C(Cn1cnc2sc(-c3ccccc3)cc2c1=O)NCc1ccccc1	50.6	64.8	21.8*	nt
N#CC(=C1CCCC1)c1nc(-c2ccccc2)cs1	95.1	90.3	87.1	nt
CCCCN(CC)c1nc(N)c2c(N)nc(OCC)cc2c1C#N	79.8	82.2	33.9*	nt
O=C(CSc1nnc2n1CCCN2C(=S)Nc1ccc(Cl)cc1)c1ccccc1	43.7	66.5	26.1*	nt
CN(C)CCNC(=O)CN1C(=O)COc2ccc(C(C)(C)C)cc21	103.9	101.0	92.3	nt
Cc1cc(Cl)c(S(=O)(=O)N2CCN(c3ccc(F)cc3)CC2)cc1OCC(=O)NC1CCCCC1	78.7	93.8	36.1*	nt
CCOC(=O)C(C)Oc1cccc2c(=O)n(CC(=O)N3CCN(C(=O)OCC)CC3)ccc12 (centres undefined)	91.9	93.8	91.5	1.6
